Screening results as filed in PubChem.
Most compounds without a hit are left out; they make up all but 2.3% or so of the library.
PLC-beta3 inh = human PLC-beta3 inhibitors, primary screen, biochemical, fluorescence; AID 720704, 2013; 1-phosphatidylinositol 4,5-bisphosphate phosphodiesterase beta-3 (Homo sapiens), Q01970; Purified PLC-beta3, fluorogenic substrate; inhibition, % at 12.2 µM; actives 0.18% (n = 370,000);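 also: 0% = median of compound wells on plate and 100% = full blocker control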
ADAM17 inh = ADAM17 inhibitors, primary screen, biochemical, QFRET | Disintegrin and metalloproteinase domain-containing protein 17 (Homo sapiens), P78536 | recombinant ADAM17, EDANS/DABCYL FRET peptide cleavage | inhibition, % at 6.95 µM | actives 0.83% (n = 370,000) | AID 720648, 2013;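 active = inhibition above the mean of compounds lying between control limits plus 3 SD, set per campaign, cut at about 8.5% in these data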;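 also: 0% = DMSO-only wells as the low control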
Target sequence (P78536 215-824 limits assumed): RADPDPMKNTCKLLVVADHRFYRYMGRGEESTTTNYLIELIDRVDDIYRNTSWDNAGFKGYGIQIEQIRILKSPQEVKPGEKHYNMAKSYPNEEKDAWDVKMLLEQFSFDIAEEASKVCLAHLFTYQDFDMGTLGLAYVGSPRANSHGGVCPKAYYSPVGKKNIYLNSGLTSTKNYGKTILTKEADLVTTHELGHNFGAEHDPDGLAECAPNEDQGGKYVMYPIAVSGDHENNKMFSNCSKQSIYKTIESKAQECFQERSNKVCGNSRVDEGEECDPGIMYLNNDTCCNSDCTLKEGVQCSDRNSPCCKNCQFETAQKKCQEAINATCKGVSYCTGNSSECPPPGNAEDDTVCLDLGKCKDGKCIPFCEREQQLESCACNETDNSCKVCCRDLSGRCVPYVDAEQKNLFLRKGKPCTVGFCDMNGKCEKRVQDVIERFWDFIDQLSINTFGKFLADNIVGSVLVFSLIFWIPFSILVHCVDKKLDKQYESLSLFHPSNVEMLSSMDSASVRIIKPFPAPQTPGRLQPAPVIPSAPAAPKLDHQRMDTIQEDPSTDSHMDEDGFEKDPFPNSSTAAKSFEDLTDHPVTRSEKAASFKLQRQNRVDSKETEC
TbMetRS inhib = T. brucei MetRS inhibitors, primary screen, biochemical, luminescence. inhibition, % at 11.9 µM. AID 624268, 2012. methionyl-tRNA synthetase (Trypanosoma brucei brucei). purified T. brucei MetRS, ATP depletion, Kinase-Glo luminescence. actives 0.4% (n = 360,000);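 active = inhibition above a per-plate cutoff of the control wells' mean inhibition plus 3 SD, cut at about 5.5% in these data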;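 also: 0% = DMSO wells median and 100% = median of wells with control inhibitor compound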
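System: purified T. brucei MetRS enzyme / Detection: Kinase-Glo luciferase luminescence reporting remaining unconsumed ATP / Medium: HEPES buffer with MgCl2, KCl, DTT, spermine, BSA, pyrophosphatase / Replication: singlicate, one well per compound / Evaluation: percent inhibition relative to median high and low control wells / Schedule: 2 h aminoacylation at 25 °C after 15 min preincubation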
PLCg1 inh = PLC-gamma1 enzyme inhibitors, primary screen, biochemical, fluorescence, purified enzyme. fluorogenic substrate. inhibition, % at 12.2 µM. actives 0.84% (n = 370,000). 1-phosphatidylinositol 4,5-bisphosphate phosphodiesterase gamma-1 (Homo sapiens), P19174. AID 720700, 2013; in the data active = inhibition above about 9.5%
ADAM10 inh = human ADAM10 inhibitors, primary screen, biochemical, QFRET, HTS; recombinant ADAM10, EDANS/DABCYL FRET peptide cleavage, 3 h; Disintegrin and metalloproteinase domain-containing protein 10 (Homo sapiens), O14672; inhibition, % at 7 µM; actives 0.62% (n = 370,000);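 active = inhibition above a per-campaign cutoff equal to the mean of compounds falling between control-based bounds plus 3 SD, cut at about 20% in these data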;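 also: 0% = DMSO wells while the 100% control is not disclosed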
PLCg1 ctr = PLC-gamma1 enzyme inhibitors, counter-screen for PLC-beta3 inhibitor project, biochemical, fluorescence; shares compounds with PLCg1 inh; purified PLC-gamma1, fluorogenic substrate; inhibition, % at 12.3 µM; actives 3.1% (n = 3,300); in the data active = inhibition above about 9.5%
PLCb3 confirm = PLC-beta3 inhibitor confirmation, biochemical, fluorescence, purified enzyme; shares compounds with PLCg1 inh; fluorogenic substrate fluorescence; inhibition, % at 12.3 µM; actives 1% (n = 3,300); AID 743261, 2014
Starred values were filed as active, the others as inactive. Rule as the data show it, unless noted: active = inhibition above about 11%; inactive = the rest.

What do the screens show for `CCC(=O)NC(=S)Nc1cccc(NC(=O)c2ccccc2C)c1`?
PLC-beta3 inh: 4; ADAM17 inh: -1; TbMetRS inhib: 0; PLCg1 inh: 3; ADAM10 inh: 11

What do the screens show for `Cc1cccc(NC(=O)C(C)C(=O)c2ccccc2)c1` (stereo unspecified)?
PLC-beta3 inh: -5; ADAM17 inh: -2; TbMetRS inhib: 0; PLCg1 inh: 1; ADAM10 inh: 3

What do the screens show for `O=C(NC1CCCC1)C1C(c2ccc(C(F)(F)F)cc2)=Nc2ccccc2N1C(=O)c1cc2ccccc2[nH]1` (stereo unspecified)?
PLC-beta3 inh: -75; ADAM17 inh: -13; TbMetRS inhib: 1; PLCg1 inh: -53; ADAM10 inh: -43

What do the screens show for `Cc1ccc(C2OC(=O)c3ccccc32)cc1` (stereo unspecified)?
PLC-beta3 inh: 3; ADAM17 inh: 6; TbMetRS inhib: 0; PLCg1 inh: 9.6*; ADAM10 inh: 10; PLCg1 ctr: -2; PLCb3 confirm: 0

What do the screens show for `COC(=O)c1cccc(CC2(C)C(=O)Nc3cc(-c4ccccc4Cl)ccc32)c1` (stereo unspecified)?
PLC-beta3 inh: 8; ADAM17 inh: 7; TbMetRS inhib: 0; PLCg1 inh: 14*; ADAM10 inh: 13; PLCg1 ctr: -1; PLCb3 confirm: 0

What do the screens show for `COc1cccc(CN(CCC(C)C)S(=O)(=O)c2cc(Br)ccc2Br)c1`?
PLC-beta3 inh: 1; ADAM17 inh: 1; TbMetRS inhib: 0; PLCg1 inh: 9; ADAM10 inh: 3

Results for O=C1CC(CC(=O)N/N=C/c2ccccc2[N+](=O)[O-])=NN1 ?
PLC-beta3 inh: -1; ADAM17 inh: 0; TbMetRS inhib: 4; PLCg1 inh: 13*; ADAM10 inh: 0; PLCg1 ctr: -5; PLCb3 confirm: -1

Results for CN(CC(=O)Nc1ccc(Cl)cc1)C(=O)CN1C(=O)C2CCCCC2C1=O (stereo unspecified) ?
PLC-beta3 inh: 2; ADAM17 inh: -5; TbMetRS inhib: 0; PLCg1 inh: 1; ADAM10 inh: -11

What do the screens show for `O=C(NNC(=O)c1cc(-c2ccccc2)nc2ccccc12)c1csc(N2CCOCC2)n1`?
PLC-beta3 inh: -13; ADAM17 inh: -2; TbMetRS inhib: 0; PLCg1 inh: -2; ADAM10 inh: -3

How did COC(=O)NCC(c1ccco1)N1CCN(c2ccccc2)CC1 (stereo unspecified) do in these assays?
PLC-beta3 inh: -6; ADAM17 inh: -2; TbMetRS inhib: -1; PLCg1 inh: 0; ADAM10 inh: -4

How did CC(=O)c1ccc(OC(C)C)c(CSC(=N)N)c1 do in these assays?
PLC-beta3 inh: 12*; ADAM17 inh: -2; TbMetRS inhib: 1; PLCg1 inh: 12*; ADAM10 inh: 7; PLCg1 ctr: -5; PLCb3 confirm: 0

What do the screens show for `O=C(CSCC(=O)N1CCOCC1)Nc1ccccc1`?
PLC-beta3 inh: 5; ADAM17 inh: 6; TbMetRS inhib: -1; PLCg1 inh: 11*; ADAM10 inh: 11; PLCg1 ctr: -8; PLCb3 confirm: -2

How did COc1ccccc1N1CC(C(=O)Nc2ccc(N3CCOCC3)cc2)CC1=O (stereo unspecified) do in these assays?
PLC-beta3 inh: 2; ADAM17 inh: 7; TbMetRS inhib: -1; PLCg1 inh: 11*; ADAM10 inh: 3; PLCg1 ctr: -6; PLCb3 confirm: -3

What do the screens show for `CC(NC(=O)CCn1nc(-c2ccc(Cl)cc2)ccc1=O)c1ccccc1` (stereo unspecified)?
PLC-beta3 inh: 5; ADAM17 inh: -3; TbMetRS inhib: 0; PLCg1 inh: 10*; ADAM10 inh: 14; PLCg1 ctr: -6; PLCb3 confirm: -3

How did O=C(O)c1ccccc1C(=O)NCc1cccnc1 do in these assays?
PLC-beta3 inh: 14*; ADAM17 inh: 7; TbMetRS inhib: -1; PLCg1 inh: 5; ADAM10 inh: 5; PLCg1 ctr: -5; PLCb3 confirm: 3

What do the screens show for `CC1CCC(C(C)C)C(OC(=O)C[n+]2cc(-c3ccc(Cl)cc3)n3c2CCC3)C1` (stereo unspecified)?
PLC-beta3 inh: -3; ADAM17 inh: -1; TbMetRS inhib: -1; PLCg1 inh: 9.9*; ADAM10 inh: -2; PLCg1 ctr: -3; PLCb3 confirm: -1

What do the screens show for `CCOC(=O)c1c(C)[nH]c(C)c1C(=O)CSc1nc2ccccc2n1CCC#N`?
PLC-beta3 inh: 1; ADAM17 inh: -4; TbMetRS inhib: 0; PLCg1 inh: 2; ADAM10 inh: 0

How did CN1CCN(S(=O)(=O)c2cccc(C(=O)Oc3ccc(Br)cc3F)c2)CC1 do in these assays?
PLC-beta3 inh: 0; ADAM17 inh: 3; TbMetRS inhib: 0; PLCg1 inh: 11*; ADAM10 inh: 5; PLCg1 ctr: -4; PLCb3 confirm: -1

How did O=C(CSc1ccccc1)N(c1ccc(Br)cc1)c1nccs1 do in these assays?
PLC-beta3 inh: 6; ADAM17 inh: 8; TbMetRS inhib: 1; PLCg1 inh: 14*; ADAM10 inh: 19; PLCg1 ctr: -1; PLCb3 confirm: -1

Results for CCOC(=O)CN1C(=O)[C@]2(OCCC=C[C@H]2C)c2ccccc21 ?
PLC-beta3 inh: 5; ADAM17 inh: -6; PLCg1 inh: 2; ADAM10 inh: -13

How did O=C1CC(N2CCN(Cc3ccccc3)CC2)C(=O)N1c1ccccc1 (stereo unspecified) do in these assays?
PLC-beta3 inh: 5; ADAM17 inh: 5; TbMetRS inhib: 0; PLCg1 inh: 11*; ADAM10 inh: 11; PLCg1 ctr: -9; PLCb3 confirm: -1

What do the screens show for `Cc1ccc2c(c1)[nH]c1c(N3CCN(Cc4ccccc4)CC3)ncnc12`?
PLC-beta3 inh: -51; ADAM17 inh: -23; TbMetRS inhib: 0; PLCg1 inh: -36; ADAM10 inh: -65

Results for O=C(Cn1nnc(-c2ccncc2)n1)Nc1ccc(Oc2ccccc2)cc1 ?
PLC-beta3 inh: -1; ADAM17 inh: 1; PLCg1 inh: 0; ADAM10 inh: -2
